Source: ChEMBL document CHEMBL3525900, “Pharmacokinetics, distribution, and metabolism of [14C]sunitinib in rats, monkeys, and humans” (Drug Metab Dispos, 2012)

Columns and labels:
Zone of skin [1] = assay: Drug concentration in male albino rat abdomen skin assessed as radioactivity per gram of tissue at 20 mg/kg administered as single dose via gastric gavage measured after 6 hrs by autoradiographic analysis; type: ADME, organism-based; parameters: dose 20 mg/kg, dosed compound name [14C]Sunitinib; settings: in vivo, po
Adrenal = assay: Drug concentration in male Lister Hooded pigmented rat adrenal assessed as radioactivity per gram of tissue at 20 mg/kg administered as single dose via gastric gavage measured after 168 hrs by autoradiographic analysis; type: ADME, organism-based; parameters: dose 20 mg/kg, dosed compound name [14C]Sunitinib; settings: in vivo, po
[2] = Drug concentration in male albino rat testis assessed as radioactivity per gram of tissue at 20 mg/kg administered as single dose via gastric gavage measured after 72 hrs by autoradiographic analysis; type: ADME, organism-based; parameters: dose 20 mg/kg, dosed compound name [14C]Sunitinib; settings: in vivo, po
Blood = assay: Drug concentration in male albino rat blood assessed as radioactivity per gram of tissue at 20 mg/kg administered as single dose via gastric gavage measured after 24 hrs by autoradiographic analysis; type: ADME, organism-based; parameters: dose 20 mg/kg, dosed compound name [14C]Sunitinib; settings: in vivo, po
Rattus norvegicus [3] = assay: Cmax as total radioactivity in female Sprague-Dawley rat plasma at 15 mg/kg, po administered as single dose by LC/MS/MS analysis; type: ADME, organism-based; parameters: dose 15 mg/kg, dosed compound name [14C]Sunitinib, route oral; settings: in vivo
Method in brief: (§1)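 Single dose of [14C]sunitinib L-malate as free base, 50 µCi/kg. IV dose was 5 mg/kg by tail vein in 5 females. Oral dose was 15 mg/kg by gavage in 3 females and 3 males. Total radioactivity was by scintillation counting. […] Cmax was read from raw data, t½ by log-linear regression, AUC by linear trapezoidal rule.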

[4] = Drug concentration in male Lister Hooded pigmented rat brown fat assessed as radioactivity per gram of tissue at 20 mg/kg administered as single dose via gastric gavage measured after 168 hrs by autoradiographic analysis; type: ADME, organism-based, Brown adipose tissue; parameters: dose 20 mg/kg, dosed compound name [14C]Sunitinib; settings: in vivo, po
[5] = Drug concentration in male albino rat bladder assessed as radioactivity per gram of tissue at 20 mg/kg administered as single dose via gastric gavage measured after 6 hrs by autoradiographic analysis; type: ADME, organism-based, Urinary bladder; parameters: dose 20 mg/kg, dosed compound name [14C]Sunitinib; settings: in vivo, po
Small intestine = assay: Drug concentration in female albino rat small intestine assessed as radioactivity per gram of tissue at 20 mg/kg administered as single dose via gastric gavage measured after 3 hrs by autoradiographic analysis; type: ADME, organism-based; parameters: dose 20 mg/kg, dosed compound name [14C]Sunitinib; settings: in vivo, po
Cynomolgus monkey [6] = assay: AUC (0 to infinity) as total radioactivity in female cynomolgus monkey plasma at 6 mg/kg, po administered as single dose by LC/MS/MS analysis; type: ADME, organism-based, Macaca fascicularis; parameters: time infinity, dose 6 mg/kg, dosed compound name [14C]Sunitinib, route oral; settings: in vivo
Method in brief: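 Cynomolgus monkeys of both sexes received one oral gavage of [14C]sunitinib L-malate at 6 mg/kg (37 µCi/kg). Femoral-vein blood was taken into heparin from 0.5 to 336 h. Plasma was kept cold and protected from light, then stored at -80 °C. Total radioactivity was by scintillation counting and sunitinib by methanol-extraction LC-MS-MS. Cmax was from raw data, t½ from the log-linear terminal slope, AUC(0-∞) by linear trapezoidal rule.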

Lung = assay: Drug concentration in male Lister Hooded pigmented rat lung assessed as radioactivity per gram of tissue at 20 mg/kg administered as single dose via gastric gavage measured after 168 hrs by autoradiographic analysis; type: ADME, organism-based; parameters: dose 20 mg/kg, dosed compound name [14C]Sunitinib; settings: in vivo, po
Harderian gland = assay: Drug concentration in female albino rat harderian gland assessed as radioactivity per gram of tissue at 20 mg/kg administered as single dose via gastric gavage measured after 3 hrs by autoradiographic analysis; type: ADME, organism-based; parameters: dose 20 mg/kg, dosed compound name [14C]Sunitinib; settings: in vivo, po
Method in brief: (§2)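 Sprague Dawley albino rats, ca 7-8 weeks old, dosed once by gastric gavage with [14C]sunitinib L-malate (15 mg freebase/kg, 100 µCi/kg). One male and one female killed by CO2 at 3, 6, 24, 72 and 168 h. Carcasses frozen in solid CO2/hexane, embedded and cut into 30 µm sagittal sections, then freeze-dried. Radioactivity quantified by whole-body autoradiography against standards by regression, background subtracted.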

[7] = Drug concentration in female albino rat bladder assessed as radioactivity per gram of tissue at 20 mg/kg administered as single dose via gastric gavage measured after 3 hrs by autoradiographic analysis; type: ADME, organism-based, Urinary bladder; parameters: dose 20 mg/kg, dosed compound name [14C]Sunitinib; settings: in vivo, po
Method in brief: (§3)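 Sprague Dawley (albino) rats, ca 7-8 weeks old, received a single gastric-gavage dose of [14C]sunitinib L-malate at 20 mg/kg (15 mg freebase/kg, 100 µCi/kg). One animal per sex killed by CO2 at 3, 6, 24, 72 and 168 h, then frozen in CO2/hexane. 30 µm sagittal sections were cut and freeze-dried. Radioactivity per gram quantified by whole-body autoradiography using regression against standards. LOQ 0.04–0.06 µg freebase equiv/g.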

Thymus = assay: Drug concentration in male albino rat thymus assessed as radioactivity per gram of tissue at 20 mg/kg administered as single dose via gastric gavage measured after 3 hrs by autoradiographic analysis; type: ADME, organism-based; parameters: dose 20 mg/kg, dosed compound name [14C]Sunitinib; settings: in vivo, po
Large intestine [8] = assay: Drug concentration in male Lister Hooded pigmented rat large intestine assessed as radioactivity per gram of tissue at 20 mg/kg administered as single dose via gastric gavage measured after 24 hrs by autoradiographic analysis; type: ADME, organism-based; parameters: dose 20 mg/kg, dosed compound name [14C]Sunitinib; settings: in vivo, po
[9] = Drug recovery in feces of human at 50 mg, po administered as single dose during 0 to 504 hrs by liquid scintillation counting; type: ADME, organism-based; parameters: dosed compound name [14C]Sunitinib; settings: in vivo
Zone of skin [10] = assay: Drug concentration in female albino rat abdomen skin assessed as radioactivity per gram of tissue at 20 mg/kg administered as single dose via gastric gavage measured after 168 hrs by autoradiographic analysis; type: ADME, organism-based; parameters: dose 20 mg/kg, dosed compound name [14C]Sunitinib; settings: in vivo, po; method in brief: as §3
Liver = assay: Drug concentration in male Lister Hooded pigmented rat liver assessed as radioactivity per gram of tissue at 20 mg/kg administered as single dose via gastric gavage measured after 72 hrs by autoradiographic analysis; type: ADME, organism-based; parameters: dose 20 mg/kg, dosed compound name [14C]Sunitinib; settings: in vivo, po
Large intestine [11] = assay: Drug concentration in female albino rat large intestine assessed as radioactivity per gram of tissue at 20 mg/kg administered as single dose via gastric gavage measured after 6 hrs by autoradiographic analysis; type: ADME, organism-based; parameters: dose 20 mg/kg, dosed compound name [14C]Sunitinib; settings: in vivo, po; method in brief: as §2
Spleen = assay: Drug concentration in male albino rat spleen assessed as radioactivity per gram of tissue at 20 mg/kg administered as single dose via gastric gavage measured after 3 hrs by autoradiographic analysis; type: ADME, organism-based; parameters: dose 20 mg/kg, dosed compound name [14C]Sunitinib; settings: in vivo, po
[12] = Drug concentration in male albino rat eye assessed as radioactivity per gram of tissue at 20 mg/kg administered as single dose via gastric gavage measured after 24 hrs by autoradiographic analysis; type: ADME, organism-based; parameters: dose 20 mg/kg, dosed compound name [14C]Sunitinib; settings: in vivo, po
Rattus norvegicus [13] = assay: Cmax as total radioactivity in female Sprague-Dawley rat plasma at 5 mg/kg, iv administered as single dose by LC/MS/MS analysis; type: ADME, organism-based; parameters: dose 5 mg/kg, dosed compound name [14C]Sunitinib, route intravenous; settings: in vivo; method in brief: as §1
[14] = Drug concentration in male albino rat preputial gland assessed as radioactivity per gram of tissue at 20 mg/kg administered as single dose via gastric gavage measured after 72 hrs by autoradiographic analysis; type: ADME, organism-based; parameters: dose 20 mg/kg, dosed compound name [14C]Sunitinib; settings: in vivo, po
Cynomolgus monkey [15] = assay: Drug recovery in cage residue of female cynomolgus monkey at 6 mg/kg, po administered as single dose during 0 to 336 hrs by liquid scintillation counting; type: ADME, organism-based, Macaca fascicularis; parameters: dose 6 mg/kg, dosed compound name [14C]Sunitinib, route oral; settings: in vivo
Homo sapiens = assay: Tmax as total radioactivity in human plasma at 50 mg, po administered as single dose measured up to 24 hrs by LC/MS/MS analysis; type: ADME, organism-based; parameters: dosed compound name [14C]Sunitinib; settings: in vivo
Large intestine [16] = assay: Drug concentration in male Lister Hooded pigmented rat large intestine assessed as radioactivity per gram of tissue at 20 mg/kg administered as single dose via gastric gavage measured after 168 hrs by autoradiographic analysis; type: ADME, organism-based; parameters: dose 20 mg/kg, dosed compound name [14C]Sunitinib; settings: in vivo, po
Pancreas [17] = assay: Drug concentration in male Lister Hooded pigmented rat pancreas assessed as radioactivity per gram of tissue at 20 mg/kg administered as single dose via gastric gavage measured after 168 hrs by autoradiographic analysis; type: ADME, organism-based; parameters: dose 20 mg/kg, dosed compound name [14C]Sunitinib; settings: in vivo, po
Kidney = assay: Drug concentration in male albino rat kidney assessed as radioactivity per gram of tissue at 20 mg/kg administered as single dose via gastric gavage measured after 72 hrs by autoradiographic analysis; type: ADME, organism-based; parameters: dose 20 mg/kg, dosed compound name [14C]Sunitinib; settings: in vivo, po
[18] = Drug concentration in male albino rat testis assessed as radioactivity per gram of tissue at 20 mg/kg administered as single dose via gastric gavage measured after 6 hrs by autoradiographic analysis; type: ADME, organism-based; parameters: dose 20 mg/kg, dosed compound name [14C]Sunitinib; settings: in vivo, po
Pancreas [19] = assay: Drug concentration in male albino rat pancreas assessed as radioactivity per gram of tissue at 20 mg/kg administered as single dose via gastric gavage measured after 24 hrs by autoradiographic analysis; type: ADME, organism-based; parameters: dose 20 mg/kg, dosed compound name [14C]Sunitinib; settings: in vivo, po

Compound: CCN(CC)CCNC(=O)c1c(C)[nH]c(/[14CH]=C2\C(=O)Nc3ccc(F)cc32)c1C.O=C(O)C[C@H](O)C(=O)O
- Radiolabel recovery (Zone of skin [1]): 3.45 ugequiv
- Radiolabel recovery (Adrenal): 0.74 ugequiv
- Radiolabel recovery [2]: 0.39 ugequiv
- Radiolabel recovery (Blood): 0.07 ugequiv
- Cmax (Rattus norvegicus [3]): 2926 ngequiv/ml
- Radiolabel recovery [4]: 0.06 ugequiv
- Radiolabel recovery [5]: 2.56 ugequiv
- Radiolabel recovery (Small intestine): 14.16 ugequiv
- AUC (Cynomolgus monkey [6]): 5692 ng.Eq.hr/ml
- Radiolabel recovery (Lung): 0.06 ugequiv
- Radiolabel recovery (Harderian gland): 17.26 ugequiv
- Radiolabel recovery [7]: 3.73 ugequiv
- Radiolabel recovery (Thymus): 6.89 ugequiv
- Radiolabel recovery (Large intestine [8]): 0.69 ugequiv
- Radiolabel recovery [9]: 61%
- Radiolabel recovery (Zone of skin [10]): 0.26 ugequiv
- Radiolabel recovery (Liver): 0.22 ugequiv
- Radiolabel recovery (Large intestine [11]): 7.43 ugequiv
- Radiolabel recovery (Spleen): 20.52 ugequiv
- Radiolabel recovery [12]: 0.08 ugequiv
- Cmax (Rattus norvegicus [13]): 2148 ngequiv/ml
- Radiolabel recovery [14]: 0.13 ugequiv
- Radiolabel recovery (Cynomolgus monkey [15]): 0.6%
- Tmax (Homo sapiens): 8 h
- Radiolabel recovery (Large intestine [16]): 0.06 ugequiv
- Radiolabel recovery (Pancreas [17]): 0.06 ugequiv
- Radiolabel recovery (Kidney): 0.16 ugequiv
- Radiolabel recovery [18]: 0.9 ugequiv
- Radiolabel recovery (Pancreas [19]): 1.68 ugequiv
